Activity calls are given as the source filed them. No cut-off for these calls is given here.
Tests used:
[1] = biological target: Retinoid isomerohydrolase (Bos taurus) (UniProt Q28175); test: Inhibition of RPE65 in bovine microsomes assessed as reduction on 11-cis-retinol production at 0.5 to 50 uM incubated for 1 hr by HPLC analysis; conditions: Microsome, dose 0.5-50 µM
[2] = biological target: Retinoid isomerohydrolase (Bos taurus, UniProt Q28175); test: Inhibition of RPE65 in bovine microsomes assessed as reduction on 11-cis-retinol production incubated for 1 hr by HPLC analysis; design: species or system Microsome
Sequence of Retinoid isomerohydrolase (Q28175 whole entry): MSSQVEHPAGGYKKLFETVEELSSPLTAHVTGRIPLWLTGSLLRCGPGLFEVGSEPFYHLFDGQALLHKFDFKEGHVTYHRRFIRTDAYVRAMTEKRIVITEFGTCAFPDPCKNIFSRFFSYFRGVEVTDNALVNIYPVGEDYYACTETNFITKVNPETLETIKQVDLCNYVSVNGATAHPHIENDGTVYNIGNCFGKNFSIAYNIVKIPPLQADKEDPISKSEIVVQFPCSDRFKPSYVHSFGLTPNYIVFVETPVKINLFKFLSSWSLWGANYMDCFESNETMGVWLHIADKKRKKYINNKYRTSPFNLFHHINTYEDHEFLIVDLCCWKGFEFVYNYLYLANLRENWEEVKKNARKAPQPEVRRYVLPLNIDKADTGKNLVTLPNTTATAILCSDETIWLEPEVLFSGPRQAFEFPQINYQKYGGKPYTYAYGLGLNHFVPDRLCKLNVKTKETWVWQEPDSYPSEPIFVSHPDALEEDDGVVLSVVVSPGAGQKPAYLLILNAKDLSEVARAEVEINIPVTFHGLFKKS

[3] = biological target: T1, Retinoid isomerohydrolase (Mus musculus) (UniProt Q91ZQ5); test: In vivo inhibition of RPE65 in BALB/cJ mouse eye by measuring retinyl ester level per eye at 10 mg/kg,ip administrated and measured after 4 hrs of dark adaptation by HPLC analysis; format: functional, organism-based
T1 sequence (whole entry): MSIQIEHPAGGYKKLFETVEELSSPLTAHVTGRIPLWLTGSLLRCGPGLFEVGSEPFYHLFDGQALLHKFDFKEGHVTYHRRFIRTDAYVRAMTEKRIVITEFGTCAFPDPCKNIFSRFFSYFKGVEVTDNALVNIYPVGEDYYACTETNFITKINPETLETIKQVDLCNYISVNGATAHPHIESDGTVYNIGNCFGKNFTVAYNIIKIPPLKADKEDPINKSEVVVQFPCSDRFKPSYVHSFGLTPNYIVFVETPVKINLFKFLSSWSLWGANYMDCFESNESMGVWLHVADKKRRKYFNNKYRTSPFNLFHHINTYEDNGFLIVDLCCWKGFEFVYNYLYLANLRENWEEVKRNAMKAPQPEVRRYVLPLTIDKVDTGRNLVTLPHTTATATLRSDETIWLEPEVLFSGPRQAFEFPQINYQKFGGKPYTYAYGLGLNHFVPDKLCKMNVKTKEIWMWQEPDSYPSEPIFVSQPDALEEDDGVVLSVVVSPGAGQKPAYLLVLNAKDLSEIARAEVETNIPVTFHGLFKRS

[4] = biological target: T1, Retinoid isomerohydrolase (Mus musculus); test: In vivo inhibition of RPE65 in BALB/cJ mouse eye by measuring 11-cis-retinal level per eye at 10 mg/kg,ip administrated and measured after 24 hrs of dark adaptation by HPLC analysis; format: functional, organism-based
[5] = biological target: T1, Retinoid isomerohydrolase (Mus musculus); test: In vivo inhibition of RPE65 in BALB/cJ mouse eye by measuring retinyl ester level per eye at 10 mg/kg,ip administrated and measured after 24 hrs of dark adaptation by HPLC analysis; format: functional, organism-based
[6] = biological target: T1, Retinoid isomerohydrolase (Mus musculus); test: In vivo inhibition of RPE65 in BALB/cJ mouse eye by measuring 11-cis-retinal level per eye at 10 mg/kg,ip administrated and measured after 4 hrs of dark adaptation by HPLC analysis; format: functional, organism-based
[7] = biological target: T1, Retinoid isomerohydrolase (Mus musculus); test: In vivo inhibition of RPE65 in BALB/cJ mouse eye by measuring retinyl ester level per eye at 10 mg/kg,ip administrated by HPLC analysis; format: functional, organism-based
[8] = biological target: T1, Retinoid isomerohydrolase (Mus musculus); test: In vivo inhibition of RPE65 in BALB/cJ mouse eye by measuring 11-cis-retinal level per eye at 10 mg/kg,ip administrated by HPLC analysis; format: functional, organism-based
[9] = Drug concentration in C57BL/6J mouse serum assessed as emixustat concentration at 10 mg/kg,ip administrated and measured after 4 hr by HPLC-MS analysis; format: ADME, organism-based; conditions: in vivo, read-out: Ct
[10] = Drug metabolism in mouse aorta assessed as VAP-1 mediated oxidative deaminated product formation by measuring ACU-5201 metabolite concentration and measured after 1 hr by HPLC analysis; format: ADME, tissue-based
[11] = Drug concentration in mouse aorta by HPLC analysis; format: ADME, tissue-based; conditions: in vitro, read-out: Drug uptake
[12] = Metabolic stability in mouse liver microsomes assessed as CYP450-mediated metabolism by measuring Km measured upto 60 mins in presence of NADPH by Michaelis-Menten based HPLC analysis; format: ADME, Microsome; conditions: 1 h
[13] = Drug metabolism in mouse aorta assessed as VAP-1 mediated oxidative deaminated product formation by measuring ACU-5201 metabolite concentration and measured after 4 hr by HPLC analysis; format: ADME, tissue-based
[14] = Drug concentration in mouse aorta measured after 4 hr by HPLC analysis; format: ADME, tissue-based; conditions: read-out: Drug uptake
[15] = Metabolic stability in mouse liver microsomes assessed as CYP450-mediated metabolism by measuring initial velocity at 25 uM measured upto 60 mins in presence of NADPH by HPLC analysis; format: ADME, Microsome; conditions: 1 h
[16] = Metabolic stability in mouse liver microsomes assessed as CYP450-mediated metabolism by measuring initial velocity at 15 uM measured upto 60 mins in presence of NADPH by HPLC analysis; format: ADME, Microsome; conditions: 1 h
[17] = Drug concentration in C57BL/6J mouse eye assessed as emixustat concentration per eye at 10 mg/kg,ip administrated and measured after 24 hr by HPLC-MS analysis; format: ADME, organism-based; conditions: in vivo
[18] = Drug metabolism in mouse aorta assessed as VAP-1 mediated oxidative deaminated product formation by measuring ACU-5201 metabolite concentration by HPLC analysis; format: ADME, tissue-based
[19] = Intrinsic clearance in mouse liver microsomes measured upto 60 mins in presence of NADPH by HPLC analysis; format: ADME, Microsome; conditions: 1 h
[20] = Metabolic stability in mouse liver microsomes assessed as CYP450-mediated metabolism by measuring Vmax measured upto 60 mins in presence of NADPH by Michaelis-Menten based HPLC analysis; format: ADME, Microsome; conditions: 1 h
[21] = Metabolic stability in mouse liver microsomes assessed as CYP450-mediated metabolism by measuring initial velocity at 200 uM measured upto 60 mins in presence of NADPH by HPLC analysis; format: ADME, Microsome; conditions: 1 h
[22] = Drug concentration in C57BL/6J mouse serum assessed as emixustat concentration at 10 mg/kg,ip administrated and measured after 1 hr by HPLC-MS analysis; format: ADME, organism-based; conditions: in vivo, read-out: Ct
[23] = Drug concentration in C57BL/6J mouse eye assessed per eye at 10 mg/kg,ip administrated and measured after 24 hr by HPLC-MS analysis; format: ADME, organism-based; conditions: in vivo
[24] = Metabolic stability in mouse liver microsomes assessed as CYP450-mediated metabolism by measuring initial velocity at 100 uM measured upto 60 mins in presence of NADPH by HPLC analysis; format: ADME, Microsome; conditions: 1 h
[25] = Drug concentration in C57BL/6J mouse eye assessed per eye at 10 mg/kg,ip administrated and measured after 4 hr by HPLC-MS analysis; format: ADME, organism-based; conditions: in vivo
[26] = Metabolic stability in mouse liver microsomes assessed as CYP450-mediated metabolism by measuring initial velocity at 50 uM measured upto 60 mins in presence of NADPH by HPLC analysis; format: ADME, Microsome; conditions: 1 h
[27] = Drug concentration in mouse aorta measured after 1 hr by HPLC analysis; format: ADME, tissue-based; conditions: read-out: Drug uptake
[28] = Drug concentration in C57BL/6J mouse serum at 10 mg/kg,ip administrated and measured after 1 hr by HPLC-MS analysis; format: ADME, organism-based; conditions: read-out: Ct
[29] = biological target: Retinoid isomerohydrolase (Bos taurus) (UniProt Q28175); test: Inhibition of RPE65 in bovine microsomes assessed as fold decrease in 11-cis-retinol production at 0.02 to 10 uM incubated for 1 hr by HPLC analysis; conditions: Microsome, dose 0.02-10 µM
How it was run: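 Bovine RPE microsomes in 10 mM BTP pH 7.4 with 1% BSA, 5 mM pyrophosphate and 16.4 µM apo-CRALBP (His-tagged, E. coli-expressed, Ni-purified). Amine in DMF, 0–10 µM final, was preincubated 2 min. All-trans-retinol was added, then 1 h at 37 °C in the dark. Reaction was quenched with methanol and extracted with hexane. 11-cis-retinol was quantified by normal-phase HPLC.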

Sequence of Retinoid isomerohydrolase (Bos taurus) (Q28175 2-533 limits assumed): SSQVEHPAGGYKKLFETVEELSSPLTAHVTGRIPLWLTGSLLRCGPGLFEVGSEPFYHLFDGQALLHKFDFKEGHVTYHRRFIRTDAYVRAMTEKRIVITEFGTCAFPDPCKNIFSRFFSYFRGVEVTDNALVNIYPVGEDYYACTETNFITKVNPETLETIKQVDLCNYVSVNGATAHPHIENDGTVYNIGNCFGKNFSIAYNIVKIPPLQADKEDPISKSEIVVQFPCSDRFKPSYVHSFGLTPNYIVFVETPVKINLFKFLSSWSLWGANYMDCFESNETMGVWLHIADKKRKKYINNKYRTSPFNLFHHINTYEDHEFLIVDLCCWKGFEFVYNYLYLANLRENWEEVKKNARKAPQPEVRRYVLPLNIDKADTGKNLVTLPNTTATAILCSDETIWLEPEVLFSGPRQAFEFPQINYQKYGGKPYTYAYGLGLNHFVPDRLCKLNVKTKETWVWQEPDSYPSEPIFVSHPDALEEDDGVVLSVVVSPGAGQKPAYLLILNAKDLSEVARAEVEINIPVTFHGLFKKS

Row | Compound | inhibition [1] | IC50 [2] | Activity [3] | Activity [4] | Activity [5] | Activity [6] | Activity [7] | Activity [8] | IC50 ([2]; read-out: IC50) | also measured
1 | NC(CO)Cc1cccc(OCC2CCCCC2)c1 (configuration not stated) | inactive | Not Active |  |  |  |  |  |  |  | 
2 | NC(CCO)c1cccc(OCC2CCCCC2)c1 (configuration not stated) | inactive | Not Active |  |  |  |  |  |  |  | 
3 | CC(CN)Cc1ccc(F)c(OCC2CCCCC2)c1 (configuration not stated) |  | Not Active | 101 pmol | 398 pmol | 123 pmol | 413 pmol | 260 pmol | 23.5 pmol |  | 
4 | NCCC(O)c1ccc(OCC2CCCCC2)cc1 (configuration not stated) |  |  |  |  |  |  |  |  | 8080 nM | 
5 | NC(CO)Cc1ccc(OCC2CCCCC2)cc1 (configuration not stated) | inactive | Not Active |  |  |  |  |  |  |  | 
6 | CC(CN)Cc1cccc(OCC2CCCCC2)c1 (configuration not stated) |  |  | 112 pmol | 254 pmol | 85.6 pmol | 323 pmol | 256 pmol | 17.4 pmol | 390 nM | 
7 | CNCCC(O)c1cccc(OCC2CCCCC2)c1 (configuration not stated) |  |  | 396 pmol | 202 pmol | 215 pmol | 22.5 pmol | 297 pmol | 13.8 pmol | 290 nM | concentration [9]: 0.0795 µM; Drug metabolism [10]: 0.48 µM; concentration [11]: 100 µM; Km [12]: 0.039 µM; Drug metabolism [13]: 3.76 µM; concentration at 4 h [14]: 89.1 µM; V0 [15]: 54.17 pmol/min; V0 [16]: 23.38 pmol/min; Ct [17]: 1.329 pmol; Drug metabolism [18]: 0 µM; CLH [19]: 30700 µL/min/mg; Vmax [20]: 119.5 pmol/min; V0 [21]: 97.45 pmol/min; concentration [22]: 0.0523 µM; Ct [23]: 0 pmol; V0 [24]: 89.82 pmol/min; Ct [25]: 7.609 pmol; V0 [26]: 64.21 pmol/min; concentration at 1 h [27]: 101 µM; concentration at 1 h [28]: 0.75 µM
8 | NCCc1cccc(OCC2CCCCC2)c1 |  |  | 89.5 pmol | 406 pmol | 65 pmol | 393 pmol | 254 pmol | 16 pmol |  | 
9 | NCCCc1cccc(OCC2CCCCC2)c1 |  |  |  |  |  |  |  |  |  | fold change (FC) [29]: 8
10 | CC(CCN)c1cccc(OCC2CCCCC2)c1 (configuration not stated) |  |  | 436 pmol | 370 pmol | 124 pmol | 94.4 pmol | 292 pmol | 25.6 pmol |  | fold change (FC) [29]: 4
